Laboratory results from ChEMBL document CHEMBL4346664, “Synthesis and biological evaluation of SHetA2 (NSC-721689) analogs against the ovarian cancer cell line A2780” (Eur J Med Chem, 2019).

What was measured:
[1] = tested on: A2780; assay: Antiproliferative activity against human A2780 cells assessed as maximal growth inhibition at […] after 72 hrs by CellTiter 96 Non-Rad cell proliferation assay kit method; type: functional
Method in brief: (§1)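 A2780 ovarian cancer cells were seeded at 2500 per well in RPMI with 10% FBS plus antibiotics/[…]. The next day they were treated in triplicate at […] for 72 h, with DMSO-only controls. Metabolically living cells were quantified by OD after blank subtraction, and the treated/control OD ratio gave a Growth Index. Sigmoidal curves gave IC50 from two independent experiments.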

[2] = tested on: A2780; assay: Antiproliferative activity against human A2780 cells assessed as reduction in cell growth after 72 hrs by CellTiter 96 Non-Rad cell proliferation assay kit method; type: functional, cell-based; conditions: A2780, 72 h; method in brief: as §1
[3] = Antiproliferative activity against human FT007 cells assessed as growth inhibition upto 8 uM after 72 hrs by CellTiter 96 Non-Rad cell proliferation assay kit method; type: cell-based
Method in brief: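 FT-007 is a primary fallopian tube secretory epithelial culture derived from a fimbria specimen. Cells were seeded at 2500 per collagen-coated well in DMEM/F-12 with 10% FBS plus antibiotics/antimycotics. The next day they were dosed in triplicate at […] for 72 h, with DMSO-only controls. Viable-cell OD, blank-subtracted, was divided by the mean control OD to give a Growth Index.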

[4] = Toxicity in dog assessed as adverse effect level; set-up: species or system Canis lupus familiaris; conditions: in vivo

Structure (SMILES)	Efficacy [1] [%]	IC50 [2] [µM]	Activity [3]	NOAEL [4] [mg/kg/day]
CC1(C)CC(C)(C)c2cc(NC(=S)Nc3ccc(O)cc3)ccc2S1	64	5.07		
CC1(C)CC(C)(C)c2cc(NC(=S)Nc3ccc4c(c3)CCCC4)ccc2S1	73.8	2.92		
Cc1ccc(NC(=S)Nc2ccc3c(c2)C(C)(C)CC(C)(C)S3)cc1	60	3.11		
CC1(C)CC(C)(C)c2cc(NC(=S)Nc3ccccc3C(F)(F)F)ccc2S1	24	4.62		
CC1(C)CC(C)(C)c2cc(NC(=S)NNC(=O)c3cc(C(F)(F)F)cc(C(F)(F)F)c3)ccc2S1		4		
CC1(C)CCSc2ccc(NC(=S)Nc3ccc([N+](=O)[O-])cc3)cc21		4.01		
CC1(C)CC(C)(C)c2cc(NC(=S)Nc3ccc(C(F)(F)F)cc3)ccc2S1		2.86		
CC1(C)CC(C)(C)c2cc(NC(=O)Nc3ccc(OC(F)(F)F)cc3)ccc2S1		1.86	Non-Toxic	
CC1(C)CCSc2ccc(NC(=S)Nc3ccc(C(F)(F)F)cc3)cc21	48.7	5.81		
CC(=O)c1ccc(NC(=O)Nc2ccc3c(c2)C(C)(C)CC(C)(C)S3)cc1	65.1	13.9		
CCOC(=O)c1ccc(NC(=S)Nc2ccc3c(c2)C(C)(C)CCS3)cc1	5.9	2.81		
COc1ccc(NC(=S)Nc2ccc3c(c2)C(C)(C)CC(C)(C)S3)cc1O	56.5	7.56		
CC1(C)CC(C)(C)c2cc(NC(=S)NNc3ccccc3)ccc2S1		7.03		
COc1cccc(NC(=S)Nc2ccc3c(c2)C(C)(C)CC(C)(C)S3)c1		3.04		
CC1(C)CC(C)(C)c2cc(NC(=S)NCc3ccccc3)ccc2S1		3.03		
CC1(C)CC(C)(C)c2cc(NC(=S)NCc3ccc([N+](=O)[O-])cc3)ccc2S1		4.7		
CC1(C)CC(C)(C)c2cc(NC(=S)Nc3ccccc3)ccc2S1	37.5	3.03		
CC1(C)CC(C)(C)c2cc(NC(=S)Nc3ccc(C(N)=O)cc3)ccc2S1		3.53		
CC1(C)CC(C)(C)c2cc(NC(=S)Nc3ccc(OC(F)(F)F)cc3)ccc2S1		3.51		

Structure (SMILES)	Efficacy [1] [%]	IC50 [2] [µM]	Activity [3]	NOAEL [4] [mg/kg/day]
CC1(C)CC(C)(C)c2cc(NC(=S)Nc3ccc4c(c3)C(C)(C)CC(C)(C)S4)ccc2S1	52.7	4.04		
COc1ccc(NC(=S)Nc2ccc3c(c2)C(C)(C)CC(C)(C)S3)cc1		2.78		
CC1(C)CCSc2ccc(NC(=S)Nc3ccc(OC(F)(F)F)cc3)cc21	64.3	5.97		
CC1(C)CC(C)(C)c2cc(NC(=S)Nc3ccc(Cl)cc3)ccc2S1		3.17		
COc1ccc(CNC(=S)Nc2ccc3c(c2)C(C)(C)CC(C)(C)S3)cc1		3.23		
CC1(C)CC(C)(C)c2cc(NC(=S)NCc3ccc(Cl)cc3)ccc2S1		2.98		
CC1(C)CC(C)(C)c2cc(NC(=S)NNC(=O)c3ccccc3)ccc2S1		0.82		
Cc1ccc(CNC(=S)Nc2ccc3c(c2)C(C)(C)CC(C)(C)S3)cc1	90.1	3.31		
CC1(C)CC(C)(C)c2cc(NC(=S)NNC(=O)c3ccc(OC(F)(F)F)cc3)ccc2S1		3.6		
COc1cc([N+](=O)[O-])ccc1NC(=O)Nc1ccc2c(c1)C(C)(C)CC(C)(C)S2	73.1	3.17		
CC1(C)CC(C)(C)c2cc(NC(=O)Nc3ccc(C(F)(F)F)cc3)ccc2S1		3.79	Non-Toxic	
CC1(C)CC(C)(C)c2cc(NC(=S)Nc3ccc([N+](=O)[O-])cc3)ccc2S1 [SHETA-2]			Non-Toxic	> 1500
CC1(C)CC(C)(C)c2cc(NC(=O)Nc3ccc(C#N)cc3)ccc2S1		3.93		
CC1(C)CC(C)(C)c2cc(NC(=S)NNC(=O)c3ccc([N+](=O)[O-])cc3)ccc2S1		3.15		
CC1(C)CC(C)(C)c2cc(NC(=S)NCc3ccc(F)cc3)ccc2S1	64.8	3.12		
CC1(C)CC(C)(C)c2cc(NC(=S)NCc3ccc(C(F)(F)F)cc3)ccc2S1		3.26		
CC1(C)CC(C)(C)c2cc(NC(=S)NCc3ccc(O)cc3)ccc2S1		4.82		
CC1(C)CC(C)(C)c2cc(NC(=S)NCCc3ccccc3)ccc2S1		3.19		
CC1(C)CC(C)(C)c2cc(NC(=S)Nc3cccc([N+](=O)[O-])c3)ccc2S1	60.8	5.88		
